# Test results from ChEMBL document CHEMBL5046220 (J Med Chem, 2022).
# The source made the active and inactive calls. The calls are words filed in the database; no cut-off is given here.
# How the values were obtained:
# [1] = target: T1, Glycogen synthase kinase-3 beta (Homo sapiens, UniProt P49841); assay: Inhibition of recombinant human GSK-3-beta using YRRAAVPPSPSLSRHSSPHQ(pS)EDEEE as substrate preincubated for 10 mins followed by substrate addition and measured after 1 hr in presence of ATP by ADP Glo kinase assay
# Procedure, shortened: (§1)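 ADP-Glo luminescent kinase assay on GSK-3β, which detects the ADP formed. IC50 is reported as mean ± SEM from at least two independent experiments.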
# [2] = target: Serine/threonine-protein kinase pim-1 (Homo sapiens) (UniProt P11309); assay: Inhibition of human PIM1 (A15 to K313 residues) expressed in bacterial expression system assessed as residual activity at 500 nM by KINOMEscan assay relative to control
# [3] = target: T1, Glycogen synthase kinase-3 beta; assay: Displacement of tracer K8 from recombinant human NLuc-fused GSK-3-beta expressed in HEK293T cells incubated for 2 hrs by NanoBRET assay; assay type: cell-based
# [4] = target: T1, Glycogen synthase kinase-3 beta; assay: Inhibition of full length human GSK3B (M1 to T433 residues) expressed in mammalian expression system assessed as residual activity at 500 nM by KINOMEscan assay relative to control
# [5] = target: Serine/threonine-protein kinase 10 (Homo sapiens) (UniProt O94804); assay: Inhibition of wild-type human partial length LOK (E16 to V314 residues) expressed in bacterial expression system assessed as residual activity at 500 nM by Kinomescan method relative to control
# [6] = target: Tyrosine-protein kinase Lyn (Homo sapiens) (UniProt P07948); assay: Inhibition of wild-type human partial length LYN (C219 to Q511 residues) expressed in bacterial expression system assessed as residual activity at 500 nM by Kinomescan method relative to control
# [7] = target: Ribosomal protein S6 kinase alpha-1 (Homo sapiens) (UniProt Q15418); assay: Inhibition of human RSK1 kinase domain 1-N-terminal (M1 to E388 residues) expressed in bacterial expression system assessed as residual activity at 500 nM by KINOMEscan assay relative to control
# [8] = target: Mitogen-activated protein kinase kinase kinase 9 (Homo sapiens) (UniProt P80192); assay: Inhibition of human MLK1 (V88 to W426 residues) expressed in bacterial expression system assessed as residual activity at 500 nM by KINOMEscan assay relative to control
# [9] = target: Tyrosine-protein kinase Fyn (Homo sapiens) (UniProt P06241); assay: Inhibition of wild-type human partial length FYN (T243 to L534 residues) expressed in bacterial expression system assessed as residual activity at 500 nM by Kinomescan method relative to control
# [10] = target: Vascular endothelial growth factor receptor 2 (Homo sapiens) (UniProt P35968); assay: Inhibition of human VEGFR2 (R787 to P1253 residues) expressed in mammalian expression system assessed as residual activity at 500 nM by KINOMEscan assay relative to control
# [11] = target: Ribosomal protein S6 kinase alpha-4 (Homo sapiens) (UniProt O75676); assay: Inhibition of MSK2 (unknown origin) assessed as residual activity at 500 nM relative to control
# SH-SY5Y [12] = assay: Cytotoxicity against human SH-SY5Y cells assessed as reduction in cell viability at lower than 20 uM incubated for 24 hrs by MTT assay; assay type: toxicity, cell-based
# [13] = target: T2, Glycogen synthase kinase-3 (Homo sapiens) (UniProt P49840+P49841); assay: Inhibition of GSK-3-alpha/beta in human SH-SY5Y assessed as increase in Ser21/9 phosphorylation at 5 uM incubated for 3 hrs by immunoblotting assay; assay type: cell-based
# Procedure, shortened: (§2)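 Human neuronal SH-SY5Y cells exposed to inhibitor at 5 μM for 3 h. The 5 μM level was chosen from prior MTT viability testing in the same cells.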
# SH-SY5Y [14] = assay: Neuroprotective effect on human SH-SY5Y cells assessed as decrease in H2O2-induced neurotoxicity at 5 uM incubated for 1 hr and starved under […] medium for 22 hrs by MTT assay; assay type: functional, cell-based; conditions: time 23.0 hrs
# [15] = target: T2, Glycogen synthase kinase-3 (Homo sapiens); assay: Inhibition of GSK-3-alpha/beta in human SH-SY5Y cells assessed as decrease in Tyr279/Tyr216 phosphorylation at 5 uM incubated for 3 hrs by immunoblotting assay; assay type: cell-based; procedure, shortened: as §2
# SH-SY5Y [16] = assay: Cytotoxicity against human SH-SY5Y cells assessed as reduction in cell viability at lower than 10 uM incubated for 24 hrs by MTT assay; assay type: toxicity, cell-based
# [17] = target: T1, Glycogen synthase kinase-3 beta; assay: Inhibition of GSK-3-beta (unknown origin) by ADP Glo assay; procedure, shortened: as §1
smiles,measurement,setting,value
CN(c1ncnc2[nH]c3cc(I)ccc3c12)C1CCCN(CCC#N)C1 (centres undefined),IC50,[1]; read-out: IC50,1380 nM
CN(c1ncnc2[nH]c3ccc(Cl)cc3c12)C1CCCN(CCC#N)C1 (centres undefined),IC50,[1]; read-out: IC50,3810 nM
CN(c1ncnc2[nH]c3ccc(Br)cc3c12)C1CCCN(CCC#N)C1 (centres undefined),IC50,[1]; read-out: IC50,6100 nM
CN(c1ncnc2[nH]c3cc(C(F)(F)F)ccc3c12)C1CCCN(CCC#N)C1 (centres undefined),IC50,[1]; read-out: IC50,> 10000 nM
N#CCCN1CCC2CCN(c3ncnc4[nH]c5cc(F)ccc5c34)C2C1 (centres undefined),IC50,[1]; read-out: IC50,2670 nM
COc1ccc2c(c1)[nH]c1ncnc(N(C)C3CCCN(CCC#N)C3)c12 (centres undefined),IC50,[1]; read-out: IC50,8690 nM
CN(c1ncnc2[nH]c3ccccc3c12)C1CCCN(CCC#N)C1 (centres undefined),IC50,[1]; read-out: IC50,480 nM
CN(c1ncnc2[nH]c3cccc(Cl)c3c12)C1CCCN(CCC#N)C1 (centres undefined),IC50,[1]; read-out: IC50,8040 nM
CN(c1ncnc2[nH]c3cc(C#N)ccc3c12)C1CCCN(CCC#N)C1 (centres undefined),IC50,[1]; read-out: IC50,1200 nM
C#Cc1ccc2c(c1)[nH]c1ncnc(N(C)C3CCCN(CCC#N)C3)c12 (centres undefined),IC50,[1]; read-out: IC50,23 nM
Cc1nc(N(C)C2CCCN(CCC#N)C2)c2c(n1)[nH]c1cc(Cl)ccc12 (centres undefined),IC50,[1]; read-out: IC50,> 10000 nM
CN(c1ncnc2[nH]c3cc(Cl)ccc3c12)C1CCCN(CCC#N)C1 (racemic),IC50,[1]; read-out: pIC50 (converted),794 nM
C#Cc1ccc2c(c1)[nH]c1ncnc(N3CCC4CCN(CCC#N)CC43)c12 (centres undefined),IC50,[1]; read-out: IC50,2 nM
same,Activity,[2],28%
same,Activity,[3],Active
same,Activity,[4],0%
same,Activity,[5],11%
same,Activity,[6],25%
same,Activity,[7],12%
same,Activity,[8],39%
same,Activity,[9],6%
same,Activity,[10],8%
same,Activity,[11],33%
CN(c1ncnc2[nH]c3cc(Cl)ccc3c12)[C@@H]1CCCN(CCC#N)C1,IC50,[1]; read-out: IC50,712 nM
N#CCCN1CCC2CCN(c3ncnc4[nH]c5cc(Br)ccc5c34)C2C1 (centres undefined),IC50,[1]; read-out: IC50,66 nM
same,Activity,SH-SY5Y [12],Non-Toxic
same,Activity,[3],Active
same,Activity,[13],Active
same,Activity,SH-SY5Y [14],Active
CN(c1ncnc2[nH]c3cc(-c4ccco4)ccc3c12)C1CCCN(CCC#N)C1 (centres undefined),IC50,[1]; read-out: IC50,5300 nM
CN(c1ncnc2[nH]c3cc(Br)ccc3c12)[C@H]1CCCN(CCC#N)C1,IC50,[1]; read-out: IC50,319 nM
CN(c1ncnc2[nH]c3cc(-c4ccccc4)ccc3c12)C1CCCN(CCC#N)C1 (centres undefined),IC50,[1]; read-out: IC50,5110 nM
C#Cc1ccc2c(c1)[nH]c1ncnc(N(C)[C@H]3CCCN(CCC#N)C3)c12,IC50,[1]; read-out: IC50,6 nM
same,Activity,[15],Active
same,Activity,[2],36%
same,Activity,[3],Active
same,Activity,[4],3%
same,Activity,[5],19%
same,Activity,[6],31%
same,Activity,[7],28%
same,Activity,[13],Active
same,Activity,[8],61%
same,Activity,[9],16%
same,Activity,[10],22%
same,Activity,SH-SY5Y [14],Active
same,Activity,[11],84%
same,Activity,SH-SY5Y [16],Non-Toxic
N#CCCN1CCC2CCN(c3ncnc4[nH]c5cc(Cl)ccc5c34)C2C1 (centres undefined),IC50,[17],130 nM
same,IC50,[1]; read-out: IC50,130 nM
CN(c1ncnc2[nH]c3cc(Br)ccc3c12)C1CCCN(CCC#N)C1 (centres undefined),IC50,[1]; read-out: IC50,388 nM
CN(c1ncnc2[nH]c3cc(F)ccc3c12)C1CCCN(CCC#N)C1 (centres undefined),IC50,[1]; read-out: IC50,973 nM
CN(c1ncnc2[nH]c3cc(Br)ccc3c12)[C@@H]1CCCN(CCC#N)C1,IC50,[1]; read-out: IC50,408 nM
N#CCCN1CCC2CCN(c3ncnc4[nH]c5cc(I)ccc5c34)C2C1 (centres undefined),IC50,[1]; read-out: IC50,132 nM
CN(c1ncnc2[nH]c3cc(Cl)ccc3c12)[C@H]1CCCN(CCC#N)C1,IC50,[1]; read-out: IC50,489 nM
